Measurements published in ChEMBL document CHEMBL3745659, “Synthesis and Characterization of 4,11-Diaminoanthra[2,3-b]furan-5,10-diones: Tumor Cell Apoptosis through tNOX-Modulated NAD(+)/NADH Ratio and SIRT1” (J Med Chem, 2015).
Calls of active or inactive are those of the source. No cut-off for these calls is given here.

Columns and labels:
AGS [1] = experiment: Upregulation of caspase3-directed PARP cleavage in human AGS cells at 5 uM after 24 hrs by Western blot analysis; assay type: functional, cell-based
AGS [2] = experiment: Induction of apoptosis in human AGS cells assessed as change in mitochondrial transmembrane potential incubated for 1.5 hrs by DiOC6(3) dye-based flow cytometric analysis; assay type: functional, cell-based
HeLa = experiment: Antiproliferative activity against human HeLa cells after 72 hrs by MTT assay; assay type: functional, cell-based
K562 [3] = experiment: Resistance index, ratio of IC50 for human K562/4 cells to IC50 for human K562 cells; assay type: functional
AGS [4] = experiment: Downregulation of SIRT1 protein level in human AGS cells at 1 and 5 uM after 24 after 24 hrs by Western blot analysis; assay type: functional, cell-based
AGS [5] = experiment: Downregulation of Bid protein level in human AGS cells after 24 hrs by Western blot analysis; assay type: functional, cell-based
[6] = Antiproliferative activity against human K562/4 cells after 72 hrs by MTT assay; assay type: functional, cell-based; details: K562/4, 72 h
[7] = Antiproliferative activity against human HCT116 cells after 72 hrs by MTT assay; assay type: functional, cell-based; details: HCT-116, 72 h
AGS [8] = experiment: Upregulation of phosphorylated p53 level in human AGS cells at 1 and 5 uM after 24 hrs by Western blot analysis; assay type: functional, cell-based
L1210 = experiment: Antiproliferative activity against mouse L1210 cells after 72 hrs by MTT assay; details: L1210, 72 h
AGS [9] = experiment: Induction of apoptosis in human AGS cells after 24 hrs by annexin V-FITC staining-based flow cytometric analysis; assay type: functional, cell-based
How it was run: (§1)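 AGS cells exposed to compound for 24 h; Annexin V-FITC staining and flow cytometry used to give percentage of apoptotic cells; mean ± S.E. from at least three independent experiments.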

AGS [10] = experiment: Upregulation of acetylated p53 level in human AGS cells at 1 and 5 uM after 24 hrs by Western blot analysis; assay type: functional, cell-based
AGS [11] = experiment: Downregulation of tNOX protein level in human AGS cells at 0.1 to 0.5 uM after 24 hrs by Western blot analysis; assay type: functional, cell-based
CCRF-CEM = experiment: Antiproliferative activity against human CEM cells after 72 hrs by MTT assay; assay type: functional, cell-based
K562 [12] = experiment: Antiproliferative activity against human K562 cells after 72 hrs by MTT assay; assay type: functional, cell-based; details: K562, 72 h
[13] = Drug uptake in human K562/4 cells at 3 uM incubated for 2 hrs in presence of verapamil by flow cytometric analysis; assay type: ADME, cell-based; details: k562/4, 2 h
How it was run: (§2)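 K562 and K562/4 cells incubated 2 h with 3 µM compound; uptake measured by flow cytometry as ratios (arbitrary units) of mean fluorescence channels of the histograms; verapamil (10 µM), a Pgp transport blocker, added 30 min before compound where used.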

[14] = Drug uptake in human K562/4 cells at 3 uM incubated for 2 hrs by flow cytometric analysis; assay type: ADME, cell-based; details: k562/4, 2 h; how it was run: as §2
K562 [15] = experiment: Drug uptake in human K562 cells at 3 uM incubated for 2 hrs in presence of verapamil by flow cytometric analysis; assay type: ADME, cell-based; details: k562, 2 h; how it was run: as §2
Calf thymus DNA = experiment: Binding affinity to calf thymus double stranded DNA by spectrophotometric titration method; assay type: nucleic-acid assay; details: Bos taurus
How it was run: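 Absorption spectra of compound recorded while double-stranded DNA concentration was increased (spectrophotometric titration); extinction at absorption maxima 540 and 585 nm and band shift followed.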

[16] = target: T1, NAD-dependent protein deacetylase sirtuin-1 (Homo sapiens) (UniProt Q96EB6); experiment: Inhibition of human recombinant SIRT1 deacetylase activity using Arg-His-Lys-Lys(epsilon-acetyl)-AMC as substrate at 5 uM incubated for 45 mins by fluorescence analysis
T1 sequence (whole entry): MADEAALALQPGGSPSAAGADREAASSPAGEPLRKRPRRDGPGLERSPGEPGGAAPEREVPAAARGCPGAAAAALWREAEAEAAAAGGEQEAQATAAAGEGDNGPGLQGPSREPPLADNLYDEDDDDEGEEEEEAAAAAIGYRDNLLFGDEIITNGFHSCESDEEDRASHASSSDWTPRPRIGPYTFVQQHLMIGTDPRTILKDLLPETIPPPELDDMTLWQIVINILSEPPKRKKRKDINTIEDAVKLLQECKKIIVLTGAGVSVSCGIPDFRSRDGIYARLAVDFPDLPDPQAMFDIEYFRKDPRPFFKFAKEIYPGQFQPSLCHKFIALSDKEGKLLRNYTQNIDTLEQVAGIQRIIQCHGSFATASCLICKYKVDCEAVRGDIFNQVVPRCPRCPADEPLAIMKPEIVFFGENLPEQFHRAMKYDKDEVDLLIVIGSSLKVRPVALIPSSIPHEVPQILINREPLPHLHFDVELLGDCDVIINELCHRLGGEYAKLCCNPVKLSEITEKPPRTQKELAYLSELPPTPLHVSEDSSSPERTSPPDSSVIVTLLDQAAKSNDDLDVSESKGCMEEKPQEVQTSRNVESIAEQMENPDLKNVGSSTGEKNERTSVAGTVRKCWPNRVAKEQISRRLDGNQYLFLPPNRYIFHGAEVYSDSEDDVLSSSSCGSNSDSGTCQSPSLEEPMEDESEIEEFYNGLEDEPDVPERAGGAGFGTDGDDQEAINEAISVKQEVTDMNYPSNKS

[17] = target: T2, DNA topoisomerase 1 (Homo sapiens) (UniProt P11387); experiment: Inhibition of Top1 (unknown origin)-mediated relaxation of pBR322 DNA at 2.5 uM incubated for 30 mins by ethidium bromide staining-based gel electrophoresis assay
T2 sequence (whole entry): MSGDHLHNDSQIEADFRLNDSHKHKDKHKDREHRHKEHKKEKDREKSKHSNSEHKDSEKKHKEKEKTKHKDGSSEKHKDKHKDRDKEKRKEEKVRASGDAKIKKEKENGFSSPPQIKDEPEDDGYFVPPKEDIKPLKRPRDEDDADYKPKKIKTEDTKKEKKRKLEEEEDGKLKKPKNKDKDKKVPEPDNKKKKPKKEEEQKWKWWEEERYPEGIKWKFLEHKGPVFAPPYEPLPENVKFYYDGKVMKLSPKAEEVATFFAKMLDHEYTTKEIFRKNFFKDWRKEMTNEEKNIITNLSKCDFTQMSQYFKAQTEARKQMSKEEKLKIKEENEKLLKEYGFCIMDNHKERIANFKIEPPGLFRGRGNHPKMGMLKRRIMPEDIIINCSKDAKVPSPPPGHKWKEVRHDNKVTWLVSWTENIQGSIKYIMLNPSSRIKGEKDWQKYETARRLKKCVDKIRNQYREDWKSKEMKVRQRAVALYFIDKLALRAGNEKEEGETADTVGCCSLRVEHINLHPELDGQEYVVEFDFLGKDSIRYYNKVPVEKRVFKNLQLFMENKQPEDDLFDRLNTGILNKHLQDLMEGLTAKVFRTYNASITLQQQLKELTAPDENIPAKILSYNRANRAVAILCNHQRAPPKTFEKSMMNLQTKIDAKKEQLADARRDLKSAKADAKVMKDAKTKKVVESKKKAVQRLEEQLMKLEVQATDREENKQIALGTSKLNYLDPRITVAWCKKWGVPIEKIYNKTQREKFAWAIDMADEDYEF
How it was run: (§3)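 Supercoiled pBR322 plasmid treated with Top1 without drug or with compound at 0.5, 2.5 or 10 µM; camptothecin as reference; relaxation assessed by gel electrophoresis.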

AGS [18] = experiment: Induction of apoptosis in human AGS cells assessed as viable cells at 10 uM after 24 hrs by annexin V-FITC staining-based flow cytometric analysis (Rvb=83.7%); assay type: functional; how it was run: as §1
AGS [19] = experiment: Induction of apoptosis in human AGS cells assessed as necrotic cells at 10 uM after 24 hrs by annexin V-FITC staining-based flow cytometric analysis (Rvb=1.1%); assay type: functional
AGS [20] = experiment: Upregulation of total p53 level in human AGS cells at 1 and 5 uM after 24 hrs by Western blot analysis; assay type: cell-based
AGS [21] = experiment: Induction of apoptosis in human AGS cells assessed as early apoptotic cells at 10 uM after 24 hrs by annexin V-FITC staining-based flow cytometric analysis (Rvb=9.8%); assay type: functional; how it was run: as §1
[22] = target: T2, DNA topoisomerase 1 (Homo sapiens); experiment: Inhibition of Top1 (unknown origin)-mediated relaxation of pBR322 DNA at 0.5 uM incubated for 30 mins by ethidium bromide staining-based gel electrophoresis assay; how it was run: as §3
AGS [23] = experiment: Downregulation of tNOX protein level in human AGS cells at 1 and 5 uM after 24 hrs by Western blot analysis; assay type: functional, cell-based
AGS [24] = experiment: Induction of apoptosis in human AGS cells assessed as late apoptotic cells at 10 uM after 24 hrs by annexin V-FITC staining-based flow cytometric analysis (Rvb=5.5%); assay type: functional; how it was run: as §1
[25] = target: T1, NAD-dependent protein deacetylase sirtuin-1 (Homo sapiens); experiment: Inhibition of human recombinant SIRT1 deacetylase activity using Arg-His-Lys-Lys(epsilon-acetyl)-AMC as substrate incubated for 45 mins by fluorescence analysis

Row | SMILES | Activity (AGS [1]) | IC50 (HeLa) | Ratio IC50 (K562 [3]) | Activity (AGS [4]) | Activity (AGS [5]) | IC50 [6] | IC50 [7] | Activity (AGS [8]) | IC50 (L1210) | Activity (AGS [9]) | Activity (AGS [10]) | Activity (AGS [11]) | IC50 (CCRF-CEM) | IC50 (K562 [12]) | also measured
1 | CN(C)CCNc1c2c(c(NCCN(C)C)c3occc13)C(=O)c1ccccc1C2=O | Active | 390 nM | 1.75 | Active | Active | 210 nM | 150 nM | Active | 230 nM | Dose-dependent effect | Active | Active | 340 nM | 120 nM | Activity (AGS [2]): Active
2 | COc1cccc2c1C(=O)c1c(O)c3c(c(O)c1C2=O)C[C@@](O)(C(=O)CO)C[C@@H]3O[C@H]1C[C@H](N)[C@H](O)[C@H](C)O1 [DOXORUBICIN] |  |  |  |  |  | 9750 nM | 110 nM |  | 370 nM |  |  | Active | 60 nM | 120 nM | Drug uptake [13]: Not Active; Drug uptake [14]: Not Active; Drug uptake (K562 [15]): Active
3 | NCCNC(=O)c1cc2c(NCCN)c3c(c(NCCN)c2o1)C(=O)c1ccccc1C3=O |  | 83800 nM |  |  |  |  | 6520 nM |  | 26400 nM |  |  |  | 105000 nM |  | 
4 | O=C1c2ccccc2C(=O)c2c1c(NCCNCCO)c1ccoc1c2NCCNCCO | Active | 460 nM | 89.09 | Active | Active | 9800 nM | 220 nM | Active | 140 nM | Dose-dependent effect | Active | Active | 430 nM | 110 nM | Activity (AGS [2]): Active; Drug uptake [13]: Active
5 | CNCCNc1c2c(c(NCCNC)c3oc(C)cc13)C(=O)c1ccccc1C2=O |  | 190 nM | 35.5 |  |  | 4260 nM | 1600 nM |  |  |  |  |  |  |  | 
6 | O=C1c2c(O)ccc(O)c2C(=O)c2c(NCCNCCO)ccc(NCCNCCO)c21 |  |  |  |  |  |  |  |  |  |  |  |  |  |  | Ka (Calf thymus DNA): 1 ×10⁶ /M
7 | NCCNc1c2c(c(NCCN)c3occc13)C(=O)c1ccccc1C2=O | Active | 550 nM | 1.36 | Active | Active | 150 nM | 110 nM | Active | 300 nM | Dose-dependent effect | Active | Active | 750 nM | 110 nM | Activity (AGS [2]): Active; inhibition [16]: Active
8 | Cc1cc2c(NCCNC(=N)N)c3c(c(NCCNC(=N)N)c2o1)C(=O)c1ccccc1C3=O |  |  |  |  |  |  |  |  |  |  |  |  |  |  | inhibition [17]: Active
9 | CN1CCN(C(=O)c2cc3c(NCCNC(=N)N)c4c(c(NCCNC(=N)N)c3o2)C(=O)c2ccccc2C4=O)CC1 | inactive | 38400 nM | >2 | inactive | inactive | > 100000 nM | 4500 nM | inactive | 79300 nM | inactive | inactive |  | 97700 nM | 49500 nM | Activity (AGS [18]): inactive; inhibition [17]: Active; Activity (AGS [19]): inactive; Activity (AGS [20]): Not Active; Activity (AGS [21]): inactive; inhibition [22]: Active; Activity (AGS [23]): inactive; Activity (AGS [24]): inactive
10 | NCCCNc1c2c(c(NCCCN)c3occc13)C(=O)c1ccccc1C2=O |  | 870 nM |  |  |  |  | 410 nM |  | 730 nM |  |  |  | 890 nM |  | 
11 | N=C(N)NCCNc1c2c(c(NCCNC(=N)N)c3sccc13)C(=O)c1ccccc1C2=O |  |  |  |  |  |  |  |  |  |  |  |  |  |  | inhibition [17]: Active
12 | NC(=O)c1cccnc1 |  |  |  |  |  |  |  |  |  |  |  |  |  |  | inhibition [25]: Active
